Screens (PubChem)
Sampled rows, rich in hits. Any-hit rate of the full collection: about 2.3%.
TRPC6 inhibitor – mouse TRPC6 channel inhibition; Q61143; HEK293-TRPC6, membrane potential dye, ACh-evoked depolarization; hits give low values; B-score at 10 µM; 310,000 compounds, 1.1% hits;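 active means B-score under library mean minus 3 SD, initial fluorescence not abnormally high, positive integrated signal ratio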;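 further: B-score derived from integrated fluorescence ratio over the kinetic read; more negative B-score means stronger inhibition of depolarization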
TRPC4 potent – TRPC4 (mouse) allosteric potentiation | HEK293 TRPC4beta/mu-opioid, DAMGO EC20, Fluo-4 Ca2+ flux; hits give high values | B-score at 10 µM | 310,000 compounds, 0.42% hits;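 active means B-score of calcium response area above 5 SD of library B-scores, with initial fluorescence ratio within 5 SD of library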
TRPC6 act – mouse TRPC6 channel activation; HEK293-TRPC6 membrane potential dye fluorescence; hits give high values; B-score at 10 µM; 310,000 compounds, 0.13% hits; AID 2550;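 active means B-score of the integrated fluorescence ratio above library mean plus 3 SD, and starting fluorescence ratio within library mean plus 5 SD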;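 further: higher score means more depolarization so channel activation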
TRPC4 block – inhibitors of mouse TRPC4 channel; Q9QUQ5; HEK293 TRPC4beta/mu-opioid, DAMGO-evoked Fluo4 calcium flux; hits give low values; B-score at 10 µM; 300,000 compounds, 0.39% hits;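 active means B-score over 3 SD under the library average, no early fluorescence shift, positive overall ratio signal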
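Assay system: TRPC4beta/mu-opioid receptor HEK293 cell line; compound dosing: single concentration per test compound; detection: Fluo4 Ca2+ flux fluorescence; evaluation: per-well B score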
TRPC4 agonist – opens the mouse TRPC4 cation channel; Q9QUQ5; B-score at 10 µM; 310,000 compounds, 0.49% hits; HEK293 TRPC4beta/mu-opioid, Fluo4 calcium fluorescence; hits give high values;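 active means B-score above 5 SD of library B-scores, and initial fluorescence ratio not above library mean plus 5 SD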;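 further: positive B-score marks a calcium rise read as TRPC4 activation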
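system = HEK293 cells stably co-expressing mouse TRPC4beta and mu-opioid receptor | schedule = Fluo4 dye loading 45 min at room temperature, 110 s recording | measure = B-scored integrated calcium fluorescence ratio | signal = Fluo4 calcium-sensitive dye fluorescence, kinetic, 1 Hz baseline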
A number is an active result; . = inactive.

SMILES	TRPC6 inhibitor	TRPC4 potent	TRPC6 act	TRPC4 block	TRPC4 agonist
CN(C)C(CNC(=S)Nc1cccc(Cl)c1)c1ccccc1 (stereo unspecified)	.	.	.	.	220
CC(COc1ccccc1)N1CCC(CO)(CCc2ccccc2)CC1 (stereo unspecified)	.	.	.	.	51
NC(=O)N/N=C1\c2ccccc2-c2c(C(N)=O)cccc21	.	.	.	-5	.
Cc1ccc2cc(C)c3nnc(SCc4ccc(C(=O)O)cc4)n3c2c1C	.	.	.	.	.
CC(=O)Nc1cccc(C(=O)NCC2(N3CCCCC3)CCCCC2)c1	.	.	.	-6	.
COCCn1c(SCC(=O)N2CCOCC2)nc2ccccc2c1=O	.	.	.	.	.
Cc1ccc(-n2cccn2)c(CN2CCC(CO)(CCc3ccccc3)CC2)c1	.	.	.	.	56
CN(C(=O)CSc1ncnc2scc(-c3ccccc3)c12)C1CCS(=O)(=O)C1 (stereo unspecified)	.	.	.	.	.
CCOC(=O)[C@@H]1CCNC[C@@H]1c1ccccc1	.	.	.	.	190
Cc1ccc(-n2cc(CNCCCn3ccnc3C)c(-c3ccc(F)cc3)n2)cc1	.	.	.	.	.
Cc1[nH]n(-c2ccccc2)c(=O)c1N=Nc1ccc2c(c1)OCCO2	.	.	.	.	.
C(C#CCCCCCCCCC[n+]1ccccc1)#CCCCCCCCCC[n+]1ccccc1	.	.	.	.	84
CCOC(=O)c1cnc2c(C)cccc2c1NCCc1ccc(OC)c(OC)c1	.	.	.	-6	.
CCN1CCN(c2ccc(S(=O)(=O)N3CCOCC3)cc2NC(=O)c2ccc(F)cc2Cl)CC1	.	.	.	.	.
OCCNCc1cc(Br)ccc1OCc1ccc(F)cc1	.	.	.	-6	.
COc1cccc(OCc2cc(C(=O)N3CCN(C)C(c4ccccc4)C3)no2)c1 (stereo unspecified)	.	15	.	.	.
OCCNCc1cc(Br)ccc1OCc1ccc(Cl)cc1Cl	.	.	.	-8	.
Cc1ccc(NC(=O)CSc2nnc(N)s2)cc1S(=O)(=O)N1CCOCC1	.	.	.	.	.
COc1cccc(C(=O)N(C)CC2CCN(CCc3cccc(C(F)(F)F)c3)CC2)c1	.	.	.	.	109
CCC(C)[C@H](NC(=O)[C@@H]1CSC2c3ccccc3C(=O)N21)C(=O)NCc1ccncc1 (stereo partly specified)	.	.	.	.	.
Cc1ccc(-n2cc(CNCCCn3cccn3)c(-c3cccc(C)c3)n2)cc1	.	.	.	.	43
NCCNc1ccc([N+](=O)[O-])cc1	.	.	.	.	62
CCC(C)[C@H](NC(=O)[C@H](Cc1ccccc1)n1c(=O)[nH]c2ccccc2c1=O)C(=O)NCC1CCC(C(=O)O)CC1 (stereo partly specified)	.	.	.	.	.
O=C(CN1CCN(Cc2ccccc2Cl)CC1)N=Nc1c(O)[nH]c2ccccc12	.	.	.	-6	.
COc1cc(CNCCCN2CCOCC2)cc(Br)c1OCc1ccc(Cl)cc1	.	.	.	-6	.
SMILES	TRPC6 inhibitor	TRPC4 potent	TRPC6 act	TRPC4 block	TRPC4 agonist
COc1ccc(-n2c(O)c(/C=N/NS(=O)(=O)c3ccc(C)c([N+](=O)[O-])c3)c3ccccc3c2=O)cc1OC	.	.	.	.	56
COc1ccc(C2C(O)C(c3c[nH]c4ccccc34)=NN2C(=O)CCl)cc1 (stereo unspecified)	.	21	.	.	.
O=S1(=O)CCS(=O)(=O)C1c1ccccc1	.	.	.	.	.
COc1cc(CN2CCC(CO)(CCOc3ccccc3)CC2)cc(OC)c1	.	.	.	-5	.
Cc1ccc(C)c(NC(=O)c2ccc(S(=O)(=O)N(C)CC3CCCO3)cc2)c1 (stereo unspecified)	.	.	.	.	.
Cc1cc(N2CCN(c3cccc(C(F)(F)F)c3)CC2)n2ncnc2n1	.	.	.	.	.
CN(NS(=O)(=O)c1ccccc1)c1nc2ccccc2nc1C(F)(F)F	.	.	.	.	.
O=C(NCc1ccc2c(c1)OCO2)c1ccc(NC(=O)C2CCCO2)cc1 (stereo unspecified)	.	.	.	.	.
O=C(COc1ccc(Br)cc1CO)Nc1ccc(F)cc1	.	.	.	.	.
CCCCOc1ccccc1C(=O)NNC(=S)NC(=O)c1ccccc1[N+](=O)[O-]	.	.	.	.	.
CN(Cc1cccc(F)c1)CC(O)COCc1ccccc1Cl (stereo unspecified)	.	.	.	-6	.
CCN1CCCC1CNC(=O)c1cc2c(-c3cccc(OC)c3)nn(C)c2s1 (stereo unspecified)	.	.	.	.	.
Cc1cccc(C)c1NC(=O)CN1C(=O)COc2ccccc21	.	.	.	.	.
Cc1ccc(NS(=O)(=O)c2cc([N+](=O)[O-])ccc2NNC(=S)Nc2cc(C)ccc2C)c(C)c1	.	16	.	.	.
Cc1ccc(-n2cc(CN3CCC(CO)(Cc4ccccc4)CC3)cn2)cc1	.	.	.	.	.
CC1CC(C)CN(C(=S)Nc2ccc(SC(F)F)cc2)C1 (stereo unspecified)	.	.	.	.	.
Cc1cc(CN2CCCC(CO)(Cc3cccc(Cl)c3)C2)n[nH]1 (stereo unspecified)	.	.	.	.	.
Cc1sc2ncnc(NC3CCN(Cc4ccccc4)CC3)c2c1C	.	.	.	.	193
CC(C)=CCN1CCN(Cc2cccc3nonc23)CC1CCO (stereo unspecified)	.	.	.	-5	.
Cc1cc(-c2cn3ccccc3n2)c(C)n1-c1ccccc1	.	.	.	-7	.
CCCc1nc2ccccc2n1Cc1ccccc1OC	.	.	.	-7	.
COc1cccc(C(=O)NC2CCCN(C3Cc4ccccc4C3)C2)c1OC (stereo unspecified)	.	.	.	.	90
O=C(CCC1CCCCC1)NCCN1C2=NC[C@H](Cc3ccccc3)N2C[C@H]1Cc1ccc(O)cc1	.	.	.	.	.
O=C(NC1CC1)c1ccc(CSCc2ccccc2Cl)o1	.	.	.	.	.
O=C(NCCc1cnc[nH]1)c1ccc(-c2ccccc2)cc1	.	.	.	.	106
CCN(CC)CCN(C(=O)C1=COCCO1)c1nc2ccc(C)cc2s1	.	.	.	.	.
CCN1CCN(C(=O)c2ccc3nc(-c4ccccc4)c(-c4ccccc4)nc3c2)CC1	.	.	.	.	.
O=C(CSc1nnc(-c2cccs2)n1CC1CCCO1)N1CCCC1 (stereo unspecified)	.	.	.	.	.
CCCN(CCC)CCCNC(=O)C1CCN(S(=O)(=O)c2cccc3nsnc23)CC1	.	.	.	.	134
Cc1ccc(NC(=O)O/N=C/c2ccc(N(C)C)cc2)cc1	.	.	.	.	.
